# Measurements from ChEMBL document CHEMBL1641550, “Efficient synthesis and biological evaluation of epiceanothic acid and related compounds” (Bioorg Med Chem Lett, 2011).
# Where a name gives a salt, the structure may show the parent alone.
# Key:
# A549 = experiment: Cytotoxicity against human A549 cells after 48 hrs by MTT assay; assay type: functional, cell-based; settings: A549, 48 h
# Procedure, shortened: (§1)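 Cells seeded and allowed to adhere at 37 °C in a CO2 incubator, then exposed for 48 h to 0.0001, 0.0005, 0.001, 0.005, 0.01, 0.05 or 0.1 mmol·L−1 compound. MTT (5%) added for a further 4 h, absorbance read at 570 nm.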
# MCF7 = experiment: Cytotoxicity against human MCF7 cells after 48 hrs by MTT assay; assay type: functional, cell-based; settings: MCF7, 48 h; procedure, shortened: as §1
# HeLa = experiment: Cytotoxicity against human HeLa cells after 48 hrs by MTT assay; assay type: functional, cell-based; procedure, shortened: as §1
# [1] = molecular target: T1, Glycogen phosphorylase, muscle form (Oryctolagus cuniculus, UniProt P00489); experiment: Inhibition of rabbit muscle glycogen phosphorylase a
# T1 sequence (P00489 whole entry): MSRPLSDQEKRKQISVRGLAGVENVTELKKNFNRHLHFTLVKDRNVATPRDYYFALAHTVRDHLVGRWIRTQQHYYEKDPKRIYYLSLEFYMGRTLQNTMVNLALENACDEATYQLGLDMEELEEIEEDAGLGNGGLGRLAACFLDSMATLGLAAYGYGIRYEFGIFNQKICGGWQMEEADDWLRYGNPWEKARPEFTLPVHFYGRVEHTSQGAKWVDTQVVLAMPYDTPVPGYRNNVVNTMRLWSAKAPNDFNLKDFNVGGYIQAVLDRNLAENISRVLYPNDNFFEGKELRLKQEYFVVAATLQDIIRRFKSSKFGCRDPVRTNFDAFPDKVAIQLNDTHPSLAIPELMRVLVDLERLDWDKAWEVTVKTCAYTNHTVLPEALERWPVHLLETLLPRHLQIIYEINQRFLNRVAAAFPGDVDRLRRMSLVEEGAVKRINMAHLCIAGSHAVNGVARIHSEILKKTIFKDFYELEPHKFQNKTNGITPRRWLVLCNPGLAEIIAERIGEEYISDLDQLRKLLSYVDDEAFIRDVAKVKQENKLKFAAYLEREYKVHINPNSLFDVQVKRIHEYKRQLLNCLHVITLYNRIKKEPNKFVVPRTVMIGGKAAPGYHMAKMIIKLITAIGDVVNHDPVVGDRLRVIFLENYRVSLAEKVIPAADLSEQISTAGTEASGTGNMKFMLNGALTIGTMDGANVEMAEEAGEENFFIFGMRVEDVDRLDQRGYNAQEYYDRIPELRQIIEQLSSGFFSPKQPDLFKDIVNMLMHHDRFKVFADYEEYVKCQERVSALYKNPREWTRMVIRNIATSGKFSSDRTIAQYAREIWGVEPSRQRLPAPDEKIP
# PC-3 = experiment: Cytotoxicity against human PC3 cells after 48 hrs by MTT assay; assay type: functional, cell-based; procedure, shortened: as §1
# MT4 = experiment: Cytotoxicity against human MT4 lymphocytes after 48 hrs by MTT assay; assay type: cell-based
# BGC-823 = experiment: Cytotoxicity against human BGC823 cells after 48 hrs by MTT assay; assay type: functional, cell-based; procedure, shortened: as §1
# [2] = system: Human immunodeficiency virus 1; experiment: Antiviral activity against Human immunodeficiency virus 1 NL4-3 infected in MT4 lymphocytes assessed as p24 antigen level by ELISA; assay type: functional, organism-based
# Procedure, shortened: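 HIV-1 NL4-3 variants at MOI 0.01 infect MT-4 cells in a replication screening assay run in 96-well format.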
# [3] = Therapeutic index, ratio of IC50 for human lymphocytes to EC50 for Human immunodeficiency virus 1 NL4-3; settings: read-out: TI
# [4] = Homo sapiens, PC-3, 48 h, read-out: IC50
# [5] = Homo sapiens, BGC-823, 48 h, read-out: IC50
# [6] = Homo sapiens, HeLa, 48 h, read-out: IC50
# [7] = Homo sapiens, MT4, 48 h, read-out: IC50
# [8] = Human immunodeficiency virus 1, NL4-3, read-out: EC50
SMILES,IC50 (A549) [µM],IC50 (MCF7) [µM],IC50 (HeLa; hela),IC50 ([1]; read-out: IC50) [µM],IC50 (PC-3; pc-3),IC50 (PC-3; [4]) [µM],IC50 (MT4; mt4),IC50 (BGC-823; bgc-823),EC50 [2],IC50 (BGC-823; [5]) [µM],IC50 (HeLa; [6]) [µM],selectivity ratio [3],IC50 (MT4; [7]) [µM],"EC50 [2, 8] [µM]",IC50 [1]
C=C(C)[C@@H]1CC[C@]2(COC(c3ccccc3)(c3ccccc3)c3ccccc3)CC[C@]3(C)[C@H](CC[C@@H]4[C@@]5(C)[C@H](C(=O)OC)[C@H](O)C(C)(C)[C@@H]5CC[C@]43C)[C@@H]12,770,398,Not Active,20.1,Not Active,–,–,–,–,–,–,–,–,–,–
COc1cccc2c1C(=O)c1c(O)c3c(c(O)c1C2=O)C[C@@](O)(C(=O)CO)C[C@@H]3O[C@H]1C[C@H](N)[C@H](O)[C@H](C)O1 [DOXORUBICIN HYDROCHLORIDE],0.54,1.65,–,–,–,0.68,–,–,–,–,–,–,–,–,–
C=C(C)[C@@H]1CC[C@]2(COC(c3ccccc3)(c3ccccc3)c3ccccc3)CC[C@]3(C)[C@H](CC[C@@H]4[C@@]5(C)[C@H](C(=O)OC)[C@H](OC(C)=O)C(C)(C)[C@@H]5CC[C@]43C)[C@@H]12,892,565,Not Active,15.2,Not Active,–,Not Active,Not Active,Not Active,–,–,–,–,–,–
C=C(C)[C@@H]1CC[C@]2(CO)CC[C@]3(C)[C@H](CC[C@@H]4[C@@]5(C)CC[C@H](O)C(C)(C)[C@@H]5CC[C@]43C)[C@@H]12 [BETULIN],–,–,–,41.5,–,–,Not Active,–,Not Active,–,–,–,–,–,–
C=C(C)[C@@H]1CC[C@]2(C=O)CC[C@]3(C)[C@H](CC[C@@H]4[C@@]5(C)[C@H](C(=O)OC)[C@H](OC(C)=O)C(C)(C)[C@@H]5CC[C@]43C)[C@@H]12,194,32.5,–,53.8,–,8.51,Not Active,–,Not Active,12.7,105,–,–,–,–
C=C(C)[C@@H]1CC[C@]2(C(=O)O)CC[C@]3(C)[C@H](CC[C@@H]4[C@@]5(C)CC[C@H](OC(=O)CC(C)(C)C(=O)O)C(C)(C)[C@@H]5CC[C@]43C)[C@@H]12 [BEVIRIMAT],–,–,–,–,–,–,–,–,–,–,–,185,15.2,0.082,–
C=C(C)[C@@H]1CC[C@]2(C(=O)O)CC[C@]3(C)[C@H](CC[C@@H]4[C@@]5(C)[C@H](C(=O)OC)[C@H](OC(C)=O)C(C)(C)[C@@H]5CC[C@]43C)[C@@H]12,0.89,0.33,–,46.4,–,10.8,Not Active,–,Not Active,7.64,56.7,–,–,–,–
C=C(C)[C@@H]1CC[C@]2(COC(c3ccccc3)(c3ccccc3)c3ccccc3)CC[C@]3(C)[C@H](CC[C@@H]4[C@@](C)(CC(=O)OC)[C@H](C(C)(C)C(=O)OC)CC[C@]43C)[C@@H]12,996,374,–,2.87,–,5.32,–,–,–,9.54,17.1,–,–,–,–
C=C(C)[C@@H]1CC[C@]2(C(=O)O)CC[C@]3(C)[C@H](CC[C@@H]4[C@@]5(C)[C@H](C(=O)O)[C@H](O)C(C)(C)[C@@H]5CC[C@]43C)[C@@H]12 [EPICEANOTHIC ACID],16.8,87.2,–,194,–,19.7,–,–,–,2.41,–,2.49,38.9,15.6,–
C=C(C)[C@@H]1CC[C@]2(COC(c3ccccc3)(c3ccccc3)c3ccccc3)CC[C@]3(C)[C@H](CC[C@@H]4[C@@](C)(CC(=O)O)[C@H](C(C)(C)C(=O)O)CC[C@]43C)[C@@H]12,136,560,Not Active,0.21,–,6.75,–,Not Active,–,–,–,–,–,–,–
C=C(C)[C@@H]1CC[C@]2(CO)CC[C@]3(C)[C@H](CC[C@@H]4[C@@]5(C)[C@H](C(=O)OC)[C@H](OC(C)=O)C(C)(C)[C@@H]5CC[C@]43C)[C@@H]12,62.9,604,–,–,–,66.3,Not Active,–,Not Active,25.9,–,–,–,–,Not Active
